# Screening data from PubChem BioAssay.
# M4 antag – CHRM4 antagonism in calcium assay. P08173. CHO-hM4 cells, ACh EC80, Fluo-8 calcium fluorescence. inhibition, % at 3 µM. actives 0.73% (n = 360,000). AID 624125;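 active = inhibition above its plate's cutoff, the mean inhibition of sample wells plus 3 SD, cut at about 27% in these data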;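 note: 0% = acetylcholine EC80 with DMSO and 100% = DMSO without agonist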
# M4 ag – CHRM4 agonism in calcium assay. P08173. CHO-K1 hM4/Gqi5, Fluo-8 calcium fluorescence; vehicle 0%, full acetylcholine response 100%. activation, % at 3 µM. actives 0.14% (n = 360,000);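 active = activation above the run mean over all test wells plus 3 SD, cut at about 32% in these data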;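 note: peak over basal fluorescence ratio per well then scaled between controls; 0% = DMSO wells and 100% = acetylcholine at EC100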
# CHRM5 antagonist – CHRM5 antagonism in calcium assay | P08912 | CHO-hM5 cells, Fluo-8 calcium fluorescence, ACh EC80 | inhibition, % at 3 µM | actives 0.59% (n = 360,000) | AID 624040;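 active = inhibition above a per-plate cutoff, the mean of that plate's test compounds plus 3 SD, cut at about 27% in these data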;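 note: 0% = acetylcholine EC80 with DMSO and 100% = DMSO without agonist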
# Target sequence (P08912 whole entry, looked up): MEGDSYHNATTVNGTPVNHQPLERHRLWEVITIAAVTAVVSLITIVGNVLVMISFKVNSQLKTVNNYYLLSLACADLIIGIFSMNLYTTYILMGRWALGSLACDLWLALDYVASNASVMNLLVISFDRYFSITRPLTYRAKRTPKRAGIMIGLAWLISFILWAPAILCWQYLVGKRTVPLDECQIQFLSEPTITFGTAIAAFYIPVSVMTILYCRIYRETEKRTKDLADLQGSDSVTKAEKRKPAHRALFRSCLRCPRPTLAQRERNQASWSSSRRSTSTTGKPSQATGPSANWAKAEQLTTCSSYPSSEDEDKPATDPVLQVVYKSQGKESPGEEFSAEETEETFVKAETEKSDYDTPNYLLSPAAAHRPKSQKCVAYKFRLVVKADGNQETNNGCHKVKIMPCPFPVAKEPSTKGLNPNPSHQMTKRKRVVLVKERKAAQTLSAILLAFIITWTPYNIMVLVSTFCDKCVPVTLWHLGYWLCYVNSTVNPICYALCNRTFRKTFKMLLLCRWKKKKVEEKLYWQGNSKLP
# CHRM5 PAM – positive allosteric modulators of human muscarinic M5 receptor; P08912; CHO-K1 hM5, Fluo-8 calcium, ACh EC20 PAM; 0% = ACh EC20, 100% = ACh EC100; activation, % at 3 µM; actives 0.3% (n = 360,000);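 active = activation above the run cutoff, the mean activation of all test compounds plus 3 SD, cut at about 18% in these data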
#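 Probe or stimulus: acetylcholine, EC20 level; Assay system: human M5 receptor in CHO-K1 cells; Schedule: compound preincubation 140 s before EC20 acetylcholine addition; Technique: intracellular calcium via Fluo-8 fluorescence; Dosing: single-point, 3 µM nominal; Read-out basis: percent activation from peak-over-basal fluorescence ratio, scaled EC20-to-EC100 acetylcholine; Repeats: one well per compound, no replicates.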
# CHRM4 PAM – potentiates acetylcholine response at human M4 receptor; P08173; CHO-K1 hM4/Gqi5, Fluo-8 calcium fluorescence, ACh EC20; 0% = ACh EC20, 100% = maximal ACh; activation, % at 3 µM; actives 0.4% (n = 360,000);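 active = activation above its plate's cutoff, the mean activation of sample wells plus 3 SD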
# M5 ag – CHRM5 agonism in calcium assay. CHO-K1 hM5 cells, Fluo-8 calcium fluorescence; 0% DMSO wells, 100% maximal acetylcholine response. activation, % at 3 µM. P08912. actives 0.19% (n = 360,000). AID 624037;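 active = activation above the run's mean over test compounds plus 3 SD, cut at about 23% in these data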;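 note: signal is peak over basal fluorescence ratio across the kinetic read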
# The depositor's hits bear a star. Shown are actives, neighbours in structure and some others; about 1.8% of the full set was active somewhere.
SMILES,M4 antag,M4 ag,CHRM5 antagonist,CHRM5 PAM,CHRM4 PAM,M5 ag
COc1ccc([C@H]2CC(=O)C=C(c3ccc(OC(F)(F)F)cc3)C2)cc1,-4,0,11,-10,9,0
CC(C)(C)N1C(=O)c2ccccc2NC(=O)N1Cc1ccc(Br)cc1,-9,0,-5,0,1,-13
O=C1c2ccccc2C(=O)N1CCC1=CCCCC1,-2,0,-9,19*,0,-6
CCOC(=O)c1ccc(NC(=O)Nc2nc3ccccc3s2)cc1,61*,1,6,-12,-15,0
O=c1[nH]c(C2CCN(S(=O)(=O)c3ccc(S(=O)(=O)NC4CC4)cc3)CC2)nc2c1nnn2Cc1cccc(F)c1,45*,0,7,0,-20,-4
NC(=O)c1cc([N+](=O)[O-])ccc1N1CCN(Cc2ccccc2)CC1,-7,1,10,-5,1,-9
CCOC(=O)CSc1nc(NC#N)nc(N(CC)CC)n1,-13,0,-18,19*,2,0
O=C1[C@@H](Oc2ccccc2)[C@@H](c2cnc3ccccc3c2)N1c1ccccc1,-18,2,-11,-6,-6,-2
Cc1ccc(O)c(C(=O)c2cc(C#N)c(=O)n(-c3nccs3)c2)c1,26,57*,32*,-17,-18,34*
CCCCCCCCN1C(=O)[C@H](CC(=O)NCC23CC4CC(CC(C4)C2)C3)C[C@@]2(C(=O)OCC)CCC=C12,-7,0,-12,0,-1,-2
CC(c1ccccc1)N(CCC(c1ccccc1)C1CCOC(C)(C)C1)C(=O)c1ccco1 (stereo not given),-5,4,30*,-17,-8,-7
Cc1ccc(NC2CCCN(C(=O)C3CCCCC3)C2)cc1C (stereo not given),6,0,-14,21*,-2,3
CCC(=O)CN(Cc1cc(OC)ccc1OC)S(=O)(=O)c1ccccc1Br,8,2,3,2,-5,0
COc1ccccc1CNC(=O)Nc1nc(C(N)C(C)C)cs1 (stereo not given),3,1,0,-2,2,1
CCC1C(=O)N=C(SCC(=O)Nc2cccc3ccccc23)NC1=O (stereo not given),9,1,-7,5,28*,1
FC(F)c1nnc2ccc(Cl)nn12,-6,1,11,-1,10,-1
O=C(O)CN1C(=O)NC2(CCOc3ccccc32)C1=O (stereo not given),-1,0,-1,6,-1,-1
Cc1ccc(S(=O)(=O)NCC(=O)OCc2nnc(-c3ccccc3)o2)cc1,-3,2,8,-6,-1,0
CCCN1CCN(C(=O)C(C)n2nc(C)c3sc4ccccc4c3c2=O)CC1 (stereo not given),1,1,8,-1,2,-7
CCC1CCCCN1CCCNC(=O)Cn1ncc2c(C)n(Cc3ccccc3Cl)c(C)c2c1=O (stereo not given),28*,0,7,-7,-17,-6
CCCn1c(-c2ccncc2)n[nH]c1=S,-4,2,-1,22*,7,1
COc1ccc(-c2c[n+](CC(=O)c3cccs3)c3n2CCC3)cc1,-4,0,13,2,-2,-6
Cc1ccc(S(=O)(=O)N(CC(=O)Nc2ccccc2)C(=O)N2CCN(C)CC2)cc1,1,0,2,3,20*,1
Cc1ccc(F)c(S(=O)(=O)NC(=O)C2(C)CCN2C(=O)c2ccccc2)c1 (stereo not given),4,0,0,-4,-2,-1
O=C(Nc1ccc([N+](=O)[O-])cc1)Nc1ccc(Cl)cc1F,3,15,41*,-18,-6,1
CC1CCCN(C(=O)COC(=O)C2CCN(S(=O)(=O)c3ccc4c(c3)OCCO4)CC2)C1 (stereo not given),-19,7,-1,-1,5,2
